In ChEMBL document CHEMBL1152322, “Evaluating indole-related derivatives as precursors in the directed biosynthesis of diazepinomicin analogues” (2009):
In brackets after ≈: the same amount, converted by molar mass.

How the values were obtained:
Format in all cases: functional
[1] = system: Enterococcus faecium; experiment: Antimicrobial activity against vancomycin-resistant Enterococcus faecium 379 NC12204 after 18 hrs by broth dilution method; conditions: Enterococcus faecium, 379, 18 h
How it was run: (§1)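 MIC by broth dilution following NCCLS recommendations, Mueller-Hinton II medium; inoculum 5 × 10^5 cfu/mL; antibiotic range 128-0.0625 µg/mL; microtiter plates incubated 18 h at 35 °C in ambient air; MIC read after incubation.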

[2] = system: Enterococcus faecium; experiment: Antimicrobial activity against Enterococcus faecium 436 ID3151 after 18 hrs by broth dilution method; conditions: Enterococcus faecium, 436, 18 h
How it was run: (§2)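 MIC by broth dilution per NCCLS recommendations in Mueller-Hinton II medium. Inoculum 5 × 10^5 cfu/mL, antibiotic concentrations 128-0.0625 µg/mL. Microtiter plates incubated 18 h at 35 °C in ambient air. MIC read at end of incubation.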

[3] = system: Escherichia coli; experiment: Antimicrobial activity against Escherichia coli 389 GC4560 expressing imp after 18 hrs by broth dilution method; conditions: Escherichia coli, 389, 18 h; how it was run: as §2
[4] = system: Staphylococcus aureus; experiment: Antimicrobial activity against methicillin-resistant Staphylococcus aureus 310 SSC8224 after 18 hrs by broth dilution method; conditions: Staphylococcus aureus, 310, 18 h; how it was run: as §1
[5] = system: Candida albicans; experiment: Antimicrobial activity against Candida albicans 54 CA300 after 18 hrs by broth dilution method; conditions: Candida albicans, 54, 18 h; how it was run: as §2
[6] = system: Escherichia coli; experiment: Antimicrobial activity against Escherichia coli 442 GC4559 after 18 hrs by broth dilution method; conditions: Escherichia coli, 442, 18 h; how it was run: as §2
[7] = system: Staphylococcus aureus; experiment: Antimicrobial activity against Staphylococcus aureus 375 ATCC 3538p after 18 hrs by broth dilution method; conditions: Staphylococcus aureus, 375, 18 h; how it was run: as §2

CC(C)=CCC/C(C)=C/CC/C(C)=C/CN1C(=O)c2cc(F)cc(O)c2Nc2c(O)cc(O)cc21
MIC [1]: 16 µg/mL (≈ 33.3 µM) | MIC [2]: 32 µg/mL (≈ 66.6 µM) | MIC [3]: > 128 µg/mL | MIC [4]: 8 µg/mL (≈ 16.6 µM) | MIC [5]: > 128 µg/mL | MIC [6]: > 128 µg/mL | MIC [7]: 16 µg/mL (≈ 33.3 µM)

CC(C)=CCC/C(C)=C/CC/C(C)=C/CN1C(=O)c2ccc(F)c(O)c2Nc2c(O)cc(O)cc21
MIC [1]: 32 µg/mL (≈ 66.6 µM) | MIC [2]: 32 µg/mL (≈ 66.6 µM) | MIC [3]: > 128 µg/mL | MIC [4]: 16 µg/mL (≈ 33.3 µM) | MIC [5]: > 128 µg/mL | MIC [6]: > 128 µg/mL | MIC [7]: 32 µg/mL (≈ 66.6 µM)

CC(C)=CCC/C(C)=C/CC/C(C)=C/CN1C(=O)c2cccc(O)c2Nc2c(O)cc(O)cc21 [DIAZEPINOMICIN]
MIC [1]: 32 µg/mL (≈ 69.2 µM) | MIC [2]: 64 µg/mL (≈ 138 µM) | MIC [3]: > 128 µg/mL | MIC [4]: 8 µg/mL (≈ 17.3 µM) | MIC [5]: > 128 µg/mL | MIC [6]: > 128 µg/mL | MIC [7]: 16 µg/mL (≈ 34.6 µM)
